From ChEMBL document CHEMBL4825737, “Design, synthesis, and biological evaluation of novel 6-(pyridin-3-yl) quinazolin-4(3H)-one derivatives as potential anticancer agents via PI3K inhibition” (Bioorg Med Chem, 2021)
pIC50: −log10 of the molar value. Blank lines part the entries; values can stand above or below the molecule they belong to. Calls of active or inactive are those of the source. The calls are words filed in the database; no cut-off is given here.

Experiments:
[1] = tested on: SH-SY5Y; assay: Antiproliferative activity against human SH-SY5Y assessed as reduction in cell viability measured after 72 hrs by flow cytometry analysis; assay type: functional, cell-based
In short: (§1)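 Cells in RPMI 1640 with 10% FBS and penicillin/streptomycin/amphotericin B, seeded at 2.5–3 × 10⁴ per well. Grown adherent in fresh medium for 24 h, then exposed to a range of compound concentrations for 72 h. Living cell numbers counted by flow cytometry; IC50 calculated. Mean ± SD from three experiments.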

[2] = tested on: HEL; assay: Antiproliferative activity against human HEL cells assessed as reduction in cell viability measured after 72 hrs by flow cytometry analysis; assay type: functional, cell-based; in short: as §1
[3] = tested on: HCC827; assay: Antiproliferative activity against human HCC827 cells assessed as reduction in cell viability measured after 72 hrs by flow cytometry analysis; assay type: functional, cell-based; conditions: HCC827, 72 h; in short: as §1
[4] = Antiproliferative activity against human LM3 cells assessed as reduction in cell viability measured after 72 hrs by flow cytometry analysis; assay type: functional, cell-based; conditions: GILM3, 72 h; in short: as §1
[5] = tested on: HCC827; assay: Induction of apoptosis in human HCC827 cells assessed as late apoptotic cells at 1 uM incubated for 48 hrs by annexin V-FITC and propidium iodide staining based flow cytometry analysis (reference value: 0.56%); assay type: functional
[6] = tested on: HCC827; assay: Induction of apoptosis in human HCC827 cells assessed as reduction in p-CHK1 expression at 1 to 4 uM incubated for 24 hrs by Western blot analysis; assay type: functional, cell-based; conditions: dose 1-4 µM
In short: (§2)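 HCC827 cells treated with a range of compound concentrations for 24 h. Western blot for G2/M-associated proteins with GAPDH as loading control. Bands quantified by densitometry; mean ± SD, n = 3, compared with control.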

[7] = tested on: HCC827; assay: Induction of apoptosis in human HCC827 cells assessed as late apoptotic cells at 2 uM incubated for 48 hrs by annexin V-FITC and propidium iodide staining based flow cytometry analysis (reference value: 0.56%); assay type: functional
[8] = tested on: HCC827; assay: Induction of cell cycle arrest in human HCC827 cells assessed as accumulation at G2 phase incubated for 24 hrs by […]PI assay; assay type: functional, cell-based; conditions: dose 1-4 µM
In short: (§3)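 HCC827 cells held 12 h in medium without FBS, then treated for 24 h. Fixed overnight in 70% ethanol and stained with propidium iodide plus RNase for 30 min in the dark at room temperature. Cell cycle distribution read by flow cytometry.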

[9] = tested on: HCC827; assay: Induction of apoptosis in human HCC827 cells assessed as viable cells at 2 uM incubated for 48 hrs by annexin V-FITC and propidium iodide staining based flow cytometry analysis (reference value: 94.16%); assay type: functional; conditions: read-out: Activity
[10] = tested on: HCC827; assay: Induction of apoptosis in human HCC827 cells assessed as upregulation of cleaved-PRAP by Western blot analysis; assay type: functional, cell-based
In short: (§4)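 HCC827 cells treated with a range of compound concentrations. Western blot for mitochondrial apoptosis proteins with GAPDH as loading control. Bands quantified by densitometry; mean ± SD, n = 3, compared with vehicle control.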

[11] = tested on: HCC827; assay: Induction of apoptosis in human HCC827 cells assessed as upregulation of cleaved-caspase 9 by Western blot analysis; assay type: functional, cell-based; in short: as §4
[12] = tested on: HCC827; assay: Induction of apoptosis in human HCC827 cells assessed as necrotic cells at 1 uM incubated for 48 hrs by annexin V-FITC and propidium iodide staining based flow cytometry analysis (reference value: 2.57%); assay type: functional
[13] = tested on: L02; assay: Antiproliferative activity against human HL7702 cells assessed as reduction in cell viability measured after 72 hrs by flow cytometry analysis; assay type: functional, cell-based; conditions: L02, 72 h; in short: as §1
[14] = tested on: HCC827; assay: Induction of cell cycle arrest in human HCC827 cells assessed as decrease in G1 phase incubated for 24 hrs by […]PI assay; assay type: functional, cell-based; conditions: dose 1-4 µM; in short: as §3
[15] = tested on: HCC827; assay: Induction of apoptosis in human HCC827 cells assessed as necrotic cells at 2 uM incubated for 48 hrs by annexin V-FITC and propidium iodide staining based flow cytometry analysis (reference value: 2.57%); assay type: functional
[16] = tested on: HCC827; assay: Induction of apoptosis in human HCC827 cells assessed as viable cells at 1 uM incubated for 48 hrs by annexin V-FITC and propidium iodide staining based flow cytometry analysis (reference value: 94.16%); assay type: functional; conditions: read-out: Activity
[17] = tested on: HCC827; assay: Induction of apoptosis in human HCC827 cells assessed as upregulation of Bax by Western blot analysis; assay type: functional, cell-based; in short: as §4
[18] = tested on: HCC827; assay: Induction of apoptosis in human HCC827 cells assessed as reduction in CHK1 expression at 1 to 4 uM incubated for 24 hrs by Western blot analysis; assay type: functional, cell-based; conditions: dose 1-4 µM; in short: as §2
[19] = tested on: HCC827; assay: Induction of apoptosis in human HCC827 cells assessed as late apoptotic cells at 4 uM incubated for 48 hrs by annexin V-FITC and propidium iodide staining based flow cytometry analysis (reference value: 0.56%); assay type: functional
[20] = tested on: HCC827; assay: Induction of apoptosis in human HCC827 cells assessed as early apoptotic cells at 2 uM incubated for 48 hrs by annexin V-FITC and propidium iodide staining based flow cytometry analysis (reference value: 2.69%); assay type: functional
[21] = Inhibition of PI3K in human HCC827 cells assessed as decrease in phosphorylation incubated for 24 hrs by cell PI3 kinase activity photometric assay; assay type: cell-based; conditions: HCC827, 24 h
In short: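 Human NSCLC HCC827 cells grown in RPMI 1640 with 10% FBS and antibiotics-antimycotics, exposed to a range of concentrations for 24 h. Cells washed with Reagent A, lysed with Reagent B, protein measured by Bradford, then 100 μg lysate protein per group used in a cell PI3K assay kit for kinase activity. IC50 given as mean ± SD of three separate experiments.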

[22] = tested on: HCC827; assay: Inhibition of PI3K signalling in human HCC827 cells assessed as decrease in phosphorylation of mTOR at Ser2448 at 1 to 4 uM incubated for 24 hrs by Western blot analysis; assay type: cell-based; conditions: dose 1-4 µM
In short: (§5)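 HCC827 cells treated with different compound concentrations for 24 h. Phospho-protein levels measured by Western blot. Mean ± SD from three parallel experiments, compared with DMSO control.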

[23] = tested on: HCC827; assay: Induction of apoptosis in human HCC827 cells assessed as necrotic cells at 4 uM incubated for 48 hrs by annexin V-FITC and propidium iodide staining based flow cytometry analysis (reference value: 2.57%); assay type: functional
[24] = tested on: HCC827; assay: Induction of apoptosis in human HCC827 cells assessed as viable cells at 4 uM incubated for 48 hrs by annexin V-FITC and propidium iodide staining based flow cytometry analysis (reference value: 94.16%); assay type: functional; conditions: read-out: Activity
[25] = tested on: HCC827; assay: Induction of apoptosis in human HCC827 cells assessed as reduction in c-Myc expression at 1 to 4 uM incubated for 24 hrs by Western blot analysis; assay type: functional, cell-based; conditions: dose 1-4 µM; in short: as §2
[26] = tested on: HCC827; assay: Induction of apoptosis in human HCC827 cells assessed as downregulation of Bcl-2 by Western blot analysis; assay type: functional, cell-based; in short: as §4
[27] = tested on: HCC827; assay: Inhibition of PI3K signalling in human HCC827 cells assessed as decrease in phosphorylation of GSKbeta at Ser9 at 1 to 4 uM incubated for 24 hrs by Western blot analysis; assay type: cell-based; conditions: dose 1-4 µM; in short: as §5
[28] = tested on: HCC827; assay: Induction of apoptosis in human HCC827 cells assessed as early apoptotic cells at 1 uM incubated for 48 hrs by annexin V-FITC and propidium iodide staining based flow cytometry analysis (reference value: 2.69%); assay type: functional
[29] = tested on: HCC827; assay: Induction of apoptosis in human HCC827 cells assessed as early apoptotic cells at 4 uM incubated for 48 hrs by annexin V-FITC and propidium iodide staining based flow cytometry analysis (reference value: 2.69%); assay type: functional
[30] = tested on: HCC827; assay: Inhibition of PI3K signalling in human HCC827 cells assessed as decrease in phosphorylation of Akt at Ser473 at 1 to 4 uM incubated for 24 hrs by Western blot analysis; assay type: cell-based; conditions: dose 1-4 µM; in short: as §5
[31] = tested on: HCC827; assay: Induction of apoptosis in human HCC827 cells assessed as reduction in Cyclin-B1 expression at 1 to 4 uM incubated for 24 hrs by Western blot analysis; assay type: functional, cell-based; conditions: dose 1-4 µM; in short: as §2

SMILES: CCCCC(=O)Nc1ccc(-c2ccc3ncn(Cc4ccc(C)cc4)c(=O)c3c2)cn1
pIC50 [1]: 4.45
pIC50 [2]: 4.72
pIC50 [3]: 4.49
pIC50 [4]: < 4.40

SMILES: CCCCn1cnc2ccc(-c3ccc(NC(=O)CC)nc3)cc2c1=O
pIC50 [1]: 5.43
pIC50 [13]: 4.96
pIC50 [2]: 5.55
pIC50 [3]: 5.92
pIC50 [4]: 5.60

SMILES: CCCCC(=O)Nc1ccc(-c2ccc3ncn(CCN4CCOCC4)c(=O)c3c2)cn1
pIC50 [1]: < 4.40
pIC50 [2]: < 4.40
pIC50 [3]: 4.54
pIC50 [4]: < 4.40

Now from value to molecule, other results behind:

pIC50 [1]: < 4.40
pIC50 [3]: < 4.40
SMILES: CCCCC(=O)Nc1ccc(-c2ccc3ncn(Cc4ccc5c(c4)OCO5)c(=O)c3c2)cn1
pIC50 [2]: < 4.40
pIC50 [4]: < 4.40

pIC50 [1]: 5.67
pIC50 [21]: 7.14
pIC50 [3]: 5.95
SMILES: O=C(c1ccccc1)N(C(=O)c1ccccc1)c1ccc(-c2ccc3ncn(Cc4ccccc4)c(=O)c3c2)cn1
Activity [5]: 13.57%
Activity [6]: Active
Activity [7]: 15.63%
Activity [8]: Dose-Dependent Effect
viability at 2 µM [9]: 58.5%
Activity [10]: Dose-Dependent Effect
Activity [11]: Dose-Dependent Effect
Activity [12]: 6.47%
pIC50 [13]: 5.06
Activity [14]: Dose-Dependent Effect
Activity [15]: 6.66%
viability at 1 µM [16]: 68.2%
Activity [17]: Dose-Dependent Effect
Activity [18]: Active
Activity [19]: 11.28%
Activity [20]: 19.16%
pIC50 [2]: 5.70
inhibition [22]: Active
Activity [23]: 6.05%
viability at 4 µM [24]: 54.8%
Activity [25]: Active
Activity [26]: Active
inhibition [27]: Active
pIC50 [4]: 5.58
Activity [28]: 11.77%
Activity [29]: 27.87%
inhibition [30]: Active
Activity [31]: Active

pIC50 [1]: < 4.40
pIC50 [3]: < 4.40
SMILES: CCC(=O)Nc1ccc(-c2ccc3ncn(CC(=O)N4CCOCC4)c(=O)c3c2)cn1
pIC50 [2]: < 4.40
pIC50 [4]: < 4.40

pIC50 [1]: 6.10
pIC50 [3]: 6.28
SMILES: Cn1c(=O)n(-c2ccc(C(C)(C)C#N)cc2)c2c3cc(-c4cnc5ccccc5c4)ccc3ncc21 [DACTOLISIB]
pIC50 [2]: 6.54
pIC50 [4]: 5.88

pIC50 [1]: < 4.40
pIC50 [3]: < 4.40
SMILES: CC(C)(C)C(=O)Nc1ccc(-c2ccc3ncn(Cc4ccccc4)c(=O)c3c2)cn1
pIC50 [2]: < 4.40
pIC50 [4]: < 4.40
